From ChEMBL document CHEMBL4321829, “Chagas Disease Drug Discovery: Multiparametric Lead Optimization against Trypanosoma cruzi in Acylaminobenzothiazole Series” (J Med Chem, 2019) come the findings set out here.

Data set [1] is described as follows: Apparent permeability in MDCK-MDR1 cells at 3 uM after 60 mins by LC-MS/MS analysis. As to conditions: dog. It is filed as ADME, cell-based, Canis lupus familiaris. Put shortly:
(§1)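 Papp was measured in MDR1-MDCK monolayers in HBSS at pH 7.4 (n=2), at 3 μM for 60 min. Transport was measured AB and BA, with and without the P-gp inhibitor GF120918. Monolayers were checked by TEER and Lucifer yellow. Analytes were measured by LC-MS/MS as analyte/IS area ratios. Amprenavir, prazosin and propranolol served as references.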

A short description of data set [2]: Clearance in CD-1 mouse at 5 mg/kg, iv after 5 mins to 24 hrs by LC-MS/MS analysis. To be noted: in vivo. It is filed as ADME, organism-based. Put shortly:
(§2)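 Male CD-1 mice (n=3) received a 5 mg/kg i.v. bolus in 5% DMSO/20% encapsine in saline. Blood was drawn at 5, 15, 30 min and 1, 2, 4, 8 and 24 h, diluted 1/2 with water and frozen.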

In data set [3] the test system is Trypanosoma cruzi. Nature of the data set: Antitrypanosomal activity against tdTomato red expressing Trypanosoma cruzi CL trypomastigotes infected in C57BL/6 mouse at 50 mg/kg administered for 2 days and measured after 4 to 6 days post infection. It is filed as functional, organism-based. The essentials:
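Baseline footpad fluorescence was imaged on day 2. A single 50 mg/kg dose in 1% carboxymethyl cellulose/0.1% Tween 80 was then given. Imaging was repeated at day 4 or 6. IVA was calculated from the treated versus untreated fluorescence change. Controls were 50 mg/kg benznidazole and untreated mice.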

A short description of data set [4]: Protein binding in human plasma at 2 uM after 4 hrs by LC-MS/MS analysis. It is filed as ADME, cell-free. Put shortly: (§3)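 Equilibrium dialysis was run in RED inserts with mouse or human plasma at a final concentration of 2 μM, in triplicate. The receiver side held PBS at pH 7.4. Plates were incubated for 4 h at 37 °C at about 150 rpm. Samples were matrix-matched, protein-precipitated and analysed by LC-MS/MS. %PPB = 100 − (buffer/plasma × 100).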

A short description of data set [5]: Protein binding in mouse plasma at 2 uM after 4 hrs by LC-MS/MS analysis. It is filed as ADME, cell-free. Put shortly:
as §3

A short description of data set [6]: Kinetic solubility of compound by charged aerosol detection method. Format: physicochemical. To be noted: read-out: Kinetic_solubility.
A short description of data set [7]: Selectivity index, ratio of IC50 for rat H9c2 cells to IC50 for antitrypanosomal activity against Trypanosoma cruzi Tulahuen trypomastigotes beta-galactosidase infected in rat H9c2 cells. Format: toxicity, cell-based. To be noted: read-out: Ratio IC50.
Data set [8] is described as follows: Solubility of compound in FASSIF at 1 mg incubated for 4 hrs by HPLC-UV analysis. Format: physicochemical. Put shortly:
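1 mg of solid compound was shaken in 1 mL FaSSIF at pH 6.5, at 900 rpm for 4 h at room temperature. The suspension was filtered and the supernatant quantified by HPLC-UV against a single-point DMSO standard. The dynamic range was 1–1000 μg/mL.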

A short description of data set [9]: Volume of drug distribution at steady state in CD-1 mouse at 5 mg/kg, iv after 5 mins to 24 hrs by LC-MS/MS analysis. Format: ADME, organism-based. To be noted: in vivo, read-out: Vdss. The essentials: as §2
Data set [10] in a line: Efflux ratio of apparent permeability across […] in MDCK-MDR1 cells at 3 uM after 60 mins by LC-MS/MS analysis. Format: ADME, cell-based, Canis lupus familiaris. To be noted: dog, mdck-mdr1, 1 h. The essentials:
as §1

Data set [11] is described as follows: Cmax in C57BL/6 mouse assessed as 5-Fluoro-6-(trifluoromethyl)benzothiazol-2-amine level at 50 mg/kg, po adminstered via gavage as suspension after 15 mins to 24 hrs by LC-MS/MS analysis. Format: ADME, organism-based. Set-up: dose 50 mg/kg, route oral. As to conditions: in vivo. The essentials: (§4)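 Female C57BL/6 mice (n=3) were gavaged with 50 mg/kg parent compound as a 1% methylcellulose suspension. Whole blood was sampled at 15, 30, 45 min and 1, 2, 4, 8 and 24 h, diluted 1/2 with water and frozen.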

Data set [12] in a line: Half life in CD-1 mouse at 5 mg/kg, iv after 5 mins to 24 hrs by LC-MS/MS analysis. It is filed as ADME, organism-based. To be noted: in vivo. The essentials:
as §2

Data set [13] in a line: Ratio of drug level in blood to plasma in human at 1 uM after 1 hr by LC-MS/MS analysis. It is filed as ADME, cell-free. The essentials:
(§5)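 Compound at a final 1 μM was mixed into prewarmed mouse or human whole blood at 37 °C. At 0 and 60 min, blood aliquots were lysed with water and matrix-matched with plasma. Samples were precipitated with IS-containing buffer and analysed by LC-MS/MS. The blood/plasma ratio was taken from compound:IS peak-area ratios.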

A short description of data set [14]: Intrinsic clearance in human liver microsomes at 0.5 uM in presence of NADPH measured up to 45 mins by UPLC/MS/MS analysis. It is filed as ADME, Microsome. As to conditions: 0.75 h. Put shortly:
(§6)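 Compound at 0.5 μM was incubated with male CD1 mouse or human liver microsomes (0.5 mg/mL in 50 mM potassium phosphate, pH 7.4). The reaction was started with excess NADPH. Samples were taken at 0 and serial times up to 45 min, quenched in acetonitrile with internal standard and analysed by UPLC/MS/MS. Clint (mL/min/g tissue) was derived from t1/2 of parent remaining. Midazolam was the positive control.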
(Liver microsomes are a subcellular fraction often used to study metabolism.)

Data set [15] in a line: AUCt in C57BL/6 mouse at 50 mg/kg, po after 15 mins to 24 hrs by LC-MS/MS analysis. It is filed as ADME, organism-based. Further details: dose 50 mg/kg, time upper 24 hr, time lower 0.25 hr, route oral. As to conditions: in vivo.
Data set [16] can be described thus: Tmax in C57BL/6 mouse at 50 mg/kg, po after 15 mins to 24 hrs by LC-MS/MS analysis. It is filed as ADME, organism-based. To be noted: in vivo.
Data set [17] has as its system Trypanosoma cruzi. Nature of the data set: Antitrypanosomal activity against Trypanosoma cruzi Tulahuen trypomastigotes beta-galactosidase infected in rat H9c2 cells measured after 72 hrs by DRAQ5 DNA dye based confocal microscopic analysis. As to conditions: H9c2, 72 h. Format: functional, organism-based.
Data set [18] in a line: AUC in C57BL/6 mouse assessed as 5-Fluoro-6-(trifluoromethyl)benzothiazol-2-amine level at 50 mg/kg, po adminstered via gavage as suspension after 15 mins to 24 hrs by LC-MS/MS analysis. It is filed as ADME, organism-based. Set-up: dose 50 mg/kg, time upper 24 hr, time lower 0.25 hr, route oral. To be noted: in vivo. The essentials:
as §4

Data set [19] in a line: Ratio of drug level in blood to plasma in mouse at 1 uM after 1 hr by LC-MS/MS analysis. Format: ADME, cell-free. The essentials: as §5
Data set [20] can be described thus: Cmax in C57BL/6 mouse at 50 mg/kg, po after 15 mins to 24 hrs by LC-MS/MS analysis. Format: ADME, organism-based. Further details: dose 50 mg/kg, route oral. As to conditions: in vivo.
A short description of data set [21]: Intrinsic clearance in CD-1 mouse liver microsomes at 0.5 uM in presence of NADPH measured up to 45 mins by UPLC/MS/MS analysis. Format: ADME, Microsome. To be noted: 0.75 h. The essentials: as §6
Data set [22] relates to H9c2. Briefly: Cytotoxicity against rat H9c2 cells assessed as reduction in cell viability. It is filed as cell-based.

≈ marks a conversion by molar mass, not a printed value. Calls of active or inactive are those of the source. The calls are words filed in the database; no cut-off is given here. Some results are limits rather than exact numbers.

As a reminder, the Papp is a coefficient for how fast a substance crosses the barrier. For orientation: clearance means a measure of how efficiently the substance is removed, as volume per time. A lower clearance goes with a low capacity for elimination. Broadly, the solubility is the concentration that dissolves in the medium under given conditions. High values mean a readily soluble substance, low ones a poorly soluble substance. What is called Cmax is the highest concentration seen after dosing. In general, half-life refers to the time in which the quantity being followed falls by half. A higher half-life goes with slow decline. One may read the AUC(0-t) as the area under the concentration-time curve up to a stated or last time point. The term Tmax denotes the time at which the peak concentration occurs. By IC50 is commonly meant the concentration that inhibits the measured activity by half. One may read the AUC as concentration integrated over time. Take `O=C(Nc1nc2cc(F)c(C(F)(F)F)cc2s1)C1CC1`: in [1], the Papp at 1 h, 3 µM turned out to be 17.4 ×10⁻⁶ cm/s. Also, in data set [2], the clearance was determined as 58.3 mL/min/kg. The outcome in [3] was Active. The PPB result in data set [4] and in data set [5] was “Active” throughout. Besides, the solubility kinetic in [6] was determined as 36 µM (≈ 11 µg/mL). Moreover, in data set [7], the selectivity ratio is greater than 630. The solubility at 4 h in data set [8] is 51 µg/mL (≈ 168 µM). Besides, the Vd in [9] amounted to 5.73 L/kg. In addition, in data set [10], the Ratio is 1.5. The Cmax in data set [11] came to 634 ng/mL; in data set [20] it was 3390 ng/mL. The same compound showed a half-life in [12] of 0.97 h. Moreover, the blood plasma ratio at 1 h, 1 µM came to 0.8 in [13] and 1.2 in [19]. Besides, the CLH in [14] stood at 0.41 mL/min/g; in [21], 5.26 mL/min/g. In [15], the AUC(0-t) turned out to be 31600 ng·h/mL. Moreover, the Tmax in [16] was found to be 1.33 h. In addition, the IC50 in data set [17] is 79 nM; in data set [22] it was greater than 50000 nM. The AUC in data set [18] amounted to 10065.32 ng·h/mL.
